This is a sample that favours compounds with a hit; in the whole collection about 2.3% have one here.
MEKK2 WT-MEK5 = raises or lowers MEK5 binding to wildtype human MEKK2 PB1 domain; bead flow cytometry, Alexa488-MEK5 binding to MEKK2 WT; actives lie on both sides; binding response (% of control), % at 10 µM; 290,000 compounds, 1.1% hits; AID 1531; in the data active means binding response below about 67% or above about 130%
MEKK2mut PB1 HTS = signal of MEK5 binding to mutant human MEKK2 PB1 domain; bead flow cytometry, Alexa488-MEK5 binding to MEKK2 mutant; AID 1530; 290,000 compounds, 0.35% hits; percent response, % at 10 µM; in the data active means percent response above about 24%, passing the limit was not always enough
MEKK3 PB1 HTS = raises or lowers MEK5 binding to the human MEKK3 PB1 domain; bead-based flow cytometry, Alexa488-MEK5 binding to MEKK3; actives lie on both sides; 0 = blocked by unlabeled MEK5, 100 = vehicle; binding response (% of control), % at 10 µM; Q99759; 290,000 compounds, 1.4% hits;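 active means binding response more than 3 SD above or below the average of its plate-row segment, actives on both sides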;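 further: Alexa488 bead fluorescence after subtracting the streptavidin-only scavenger bead signal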
ABCB1 block = blocks JC-1 efflux by human ABCB1 transporter; AID 1326; 190,000 compounds, 0.067% hits; CCRF-Adr cells, flow cytometry; inhibition, % at 6.6 µM; P08183; in the data active means inhibition above about 40%;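 further: 0% = vehicle and 100% = reference inhibitor; higher value means more JC-1 retained so stronger ABCB1 efflux block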
ABCG2 inh = blocks JC-1 efflux by human ABCG2 transporter. Q9UNQ0. IgMXP3 cells, flow cytometry. inhibition, % at 6.6 µM. 190,000 compounds, 0.1% hits. AID 1325;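 active means inhibition above 80%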;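 further: 0% = DMSO and 100% = nicardipine control wells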
Target sequence (Q9UNQ0 whole entry, looked up): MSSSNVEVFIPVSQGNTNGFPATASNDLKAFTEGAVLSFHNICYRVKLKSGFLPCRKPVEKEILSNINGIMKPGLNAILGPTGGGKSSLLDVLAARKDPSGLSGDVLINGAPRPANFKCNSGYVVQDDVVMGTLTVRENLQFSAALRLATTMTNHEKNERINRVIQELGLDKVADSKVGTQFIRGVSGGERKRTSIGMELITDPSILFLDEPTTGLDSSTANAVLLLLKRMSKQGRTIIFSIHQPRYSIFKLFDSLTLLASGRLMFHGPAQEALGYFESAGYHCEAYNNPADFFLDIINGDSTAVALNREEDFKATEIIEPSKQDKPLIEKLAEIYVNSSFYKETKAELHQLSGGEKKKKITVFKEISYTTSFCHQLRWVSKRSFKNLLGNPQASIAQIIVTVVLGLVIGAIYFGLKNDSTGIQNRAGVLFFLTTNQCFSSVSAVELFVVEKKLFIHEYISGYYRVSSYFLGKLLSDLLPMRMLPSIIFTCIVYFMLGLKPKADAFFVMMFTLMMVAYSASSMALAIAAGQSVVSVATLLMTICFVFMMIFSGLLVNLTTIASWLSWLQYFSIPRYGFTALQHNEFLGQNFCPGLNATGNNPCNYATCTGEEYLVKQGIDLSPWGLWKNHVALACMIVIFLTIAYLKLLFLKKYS
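material = IgMXP3 (ABCG2) plus far-red-tagged CCRF-Adr (ABCB1) cells | amount = 3 million cells/mL, equal mix of both lines | also added = JC-1 transporter substrate | dosing = one concentration, 6.6 µM final | schedule = 10 min at 25 °C | measured by = flow cytometric JC-1 green MFI at 530 nm | read-out basis = percent efflux inhibition, scaled nicardipine 100% to DMSO 0%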
MEKK2wt confirm = raises or lowers MEK5 binding to wildtype human MEKK2, retest | shares compounds with MEKK3 PB1 HTS | bead flow cytometry, Alexa488-MEK5 binding to MEKK2 WT; actives lie on both sides | binding response (% of control), % at 10 µM | 5,900 compounds, 2.4% hits | AID 1892; in the data active means binding response below about 16% or above about 210%; inactive means in between
MEKK2mut-MEK5 = signal of MEK5 binding to mutant human MEKK2, retest; shares compounds with MEKK3 PB1 HTS; bead flow cytometry, Alexa488-MEK5 binding to MEKK2 mutant; percent response, % at 10 µM; 5,900 compounds, 2% hits; in the data active means percent response mostly above about 71%, no sharp cut-off; inactive means mostly below about 38%;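 further: higher means compound restores mutant binding toward wildtype level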
MEKK3 confirm = confirmation of inhibitors of MEK5 binding to human MEKK3. shares compounds with MEKK3 PB1 HTS. bead flow cytometry, Alexa488-MEK5 binding to MEKK3; stronger effect = lower value. binding response (% of control), % at 10 µM. 5,900 compounds, 1.8% hits;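 active means binding response below 72% of control, or above a set upper limit, though filed actives all read lower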;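 further: 100% = DMSO only wells and 0% = binding blocked by excess unlabeled MEK5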
* = called active by the depositor; / = no result given; [ ] = remark or other dose.

SMILES	MEKK2 WT-MEK5	MEKK2mut PB1 HTS	MEKK3 PB1 HTS	ABCB1 block	ABCG2 inh	MEKK2wt confirm	MEKK2mut-MEK5	MEKK3 confirm
COc1ccc(Cl)cc1NC(=O)CNc1ccccc1CN(C)C1CCCCC1	154*	36	106	0	4	156	34	114
COc1ccc(CCN2CCCn3c2nc2c3c(=O)n(CC(C)C)c(=O)n2C)cc1OC	101	-4	100	/	/	/	/	/
O=C(CCNS(=O)(=O)c1ccc(Br)cc1)Nc1cccc(F)c1	93	-5	96	/	/	/	/	/
CSc1ccc(/C=N/N2CCN(Cc3ccc(Cl)cc3)CC2)cc1	4.0*[inhibitor]	-46	3.0*[inhibitor]	0	4	105	-1	103
CNS(=O)(=O)c1cn(CC(=O)NCc2ccc(F)cc2)cc1S(=O)(=O)NC	103	5	105	/	/	/	/	/
O=C(CSc1nnnn1-c1cccnc1)Nc1ccccc1F	98	-2	98	/	/	/	/	/
CCN(CC)CCOc1ccc(/C(=C(/Cl)c2ccccc2)c2ccccc2)cc1	179*	26*	108	1	-1	189	62	107
Cc1ccc(S(=O)(=O)NC(=O)N(C)C2CCCCC2)cc1	130	28	130*	/	/	84	-4	100
CCOC(=O)c1cnn(CCOC(=O)C(C)(C)C)c1NC(=O)C(C)(C)C	0.0*[inhibitor]	-25	2.0*[inhibitor]	1	1	98	-6	101
Cc1nn(-c2ccccc2C(=O)O)c(=O)c2ccccc12	-1.0*[inhibitor]	-26	2.0*[inhibitor]	0	-2	103	2	103
O=C(NCc1ccco1)c1ccc(S(=O)(=O)N2CCCCC2)cc1	114	0	130*	2	9	106	5	106
C=CCN(C(=O)Cn1nc(C)n2c(cc3cc(C)ccc32)c1=O)c1ccccc1	101	-1	101	/	/	/	/	/
O=C(N/N=C/c1cccc(F)c1)NC1CCCCC1	116	16	102	0	4	/	/	/
O=C(COC(=O)c1ccccc1C(=O)c1ccccc1)NCCc1ccc(Cl)cc1Cl	96	-2	130*	6	32	102	-3	101
NNC(=O)c1nc(-c2ccccc2)cc(-c2ccccc2)n1	101	3	100	/	/	/	/	/
COc1cc2c3nnc(-c4ccccc4)c-3cn(Cc3ccccc3F)c2cc1OC	153*	26	96	0	1	132	13	99
NC1=NC[C@H](CC2CCCCC2)N1CCc1cc(C(F)(F)F)cc(C(F)(F)F)c1	156*	25*	111	/	/	127	4	97
C=CCNS(=O)(=O)c1cccc2cc(C(=O)O)c(O)cc12	136*	9	134*	0	1	97	-2	96
Cc1cc(C)n(-c2nc(NCCN(C)C)c3c4c(sc3n2)CCCC4)n1	147*	28	88	/	/	137	31	105
CCOC(=O)/C(C#N)=C/Nc1ccccc1OC	2.0*[inhibitor]	-16	2.0*[inhibitor]	1	7	106	9	105
O=C(c1ccc(F)cc1)N1CCN(S(=O)(=O)c2ccc(Br)cc2)CC1	95	-7	98	/	/	/	/	/
Cc1ccc(CNC(=O)Cn2ccc3ccccc3c2=O)o1	-3.0*[inhibitor]	-11	0.0*[inhibitor]	1	4	98	9	102
COC(=O)CN1C(=O)[C@H]2[C@@H](/C=C/c3ccccc3)N3C(=O)CN(Cc4ccccc4)C(=O)[C@@]3(C)[C@H]2C1=O	107	3	101	/	/	/	/	/
COc1ccc(C)cc1Nc1n[n+](-c2ccccc2)c(-c2ccc(NC(C)=O)cc2)s1	142*	10	106	/	/	147	30	107
COc1ccc(NC(=O)/C(C#N)=C\c2ccc(N3CCOCC3)o2)cc1	90	-10	98	0	2	/	/	/
SMILES	MEKK2 WT-MEK5	MEKK2mut PB1 HTS	MEKK3 PB1 HTS	ABCB1 block	ABCG2 inh	MEKK2wt confirm	MEKK2mut-MEK5	MEKK3 confirm
OC(CNCCC(c1ccccc1)c1ccccc1)COc1ccccc1 (configuration not stated)	313*	142*	109	-1	-2	115	5	105
Cc1ccccc1CNC(=O)C1CCN(c2nnc(N3CCCC3=O)s2)CC1	104	1	101	/	/	/	/	/
CCCCc1c(C)nc2ccc(Br)cc2c1SCCC#N	106	21	101	2	73	/	/	/
COc1ccc(-c2csc3nc(-c4cccnc4)nc(Cl)c23)cc1OC	105	1	145*	1	3	105	10	109
O=C(CN1CCC(NC(=O)c2ccccc2F)CC1)NCc1ccc(F)cc1	106	7	101	1	2	/	/	/
Cc1ccc(NC(=O)CCN2CC(C)OC(C)C2)cc1C (configuration not stated)	99	0	98	/	/	/	/	/
CCn1c(SCC(=O)N/N=C/c2cccs2)nc2ccccc21	104	1	144*	1	4	100	-3	103
CCCOc1ccc(/C=N/NC(=O)c2ccc3c(c2)OCO3)c(OCCC)c1	89	-6	98	/	/	/	/	/
CCOc1ccc(NC(=O)CN2CCN(CC(=O)Nc3cc(OC)cc(OC)c3)CC2)cc1	115	25*	113	0	2	105	-3	104
COc1cccc(Oc2nc(N)ncc2[N+](=O)[O-])c1	104	1	98	/	/	/	/	/
FC(F)(F)c1cccc(CNC2c3ccccc3-c3ccccc32)c1	106	2	107	/	/	/	/	/
C[C@@H]([C@H](O)c1ccccc1)N(C)C(=S)Nc1ccccc1	105	7	107	/	/	/	/	/
COc1cc(CNCCO)cc(Cl)c1OCc1ccc(Cl)cc1Cl	161*	25	106	1	5	160	27	108
CCn1cc(Cl)c(C(=O)Nc2cccc(CN3CCOCC3)c2)n1	98	0	100	/	/	/	/	/
COc1ccc(-c2cn3cc([N+](=O)[O-])ccc3n2)cc1OC	90	-1	75*[inhibitor]	0	6	112	11	107

Compound activity: PubChem BioAssay, NMMLSC
